We go through 27 molecules from ChEMBL document CHEMBL3580653, “Development of novel CXC chemokine receptor 7 (CXCR7) ligands: selectivity switch from CXCR4 antagonists with a cyclic pentapeptide scaffold” (J Med Chem, 2015).

Where a SMILES comes first, the peptide text is derived from it. [ ]: non-standard residue; d: D form. 2Nal = N[C@@H](Cc1ccc2ccccc2c1)C(=O)O; Pip = O=C(O)[C@@H]1CCCCN1; dPip = O=C(O)[C@H]1CCCCN1; βAla = NCCC(=O)O Some results are limits rather than exact numbers.

For test [1], the target named is T1, Atypical chemokine receptor 3 (Homo sapiens, UniProt P25106). The test can be described thus: Agonist activity at wild type CXCR7 (unknown origin) expressed in HEK293E cells co-transfected with receptor-eYFP construct and beta-arrestin2-Rluc assessed as induction of receptor-mediated beta-arrestin recruitment by BRET assay. The class given is cell-based. The gist of the method:
(§1)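 Transient co-transfection of HEK293E cells with 1 µg receptor-eYFP plus 0.05 µg β-arrestin2-Rluc, made up to 2 µg/well with empty vector. Cells cultured overnight, seeded on poly(D-lysine) plates and grown 24 h more. Ligand added in BRET buffer (PBS, 0.5 mM MgCl2, 0.01% BSA), 5 min at 37 °C, then coelenterazine h 5 µM final. Read 30 min after ligand addition. Net BRET = YFP (510–550 nm)/Rluc (460–500 nm) minus Rluc-only background.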
In general terms: Arrestin recruitment assays detect the binding of arrestin to an activated receptor.

Test [2] has as its target Atypical chemokine receptor 3 (Homo sapiens, UniProt P25106, D179N). The test can be described thus: Agonist activity at CXCR7 D179N mutant (unknown origin) expressed in HEK293E cells co-transfected with receptor-eYFP construct and beta-arrestin2-Rluc assessed as induction of receptor-mediated beta-arrestin recruitment by BRET assay. The class given is cell-based. The gist of the method:
as §1

Test [3] addresses T1, Atypical chemokine receptor 3. The test can be described thus: Inhibition of [125I]SDF-1alpha binding to CXCR7 (unknown origin) expressed in CHO cell membranes incubated for 1 hr by radioligand displacement assay. The method, boiled down: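 Scintillation proximity binding: receptor membranes (10−20 µg/well) on WGA beads (0.25 mg/well) incubated with peptide and [125I]-SDF-1α (0.20 nM for CXCR4, 0.25 nM for CXCR7). Room temperature, 1 h. Bound radioactivity counted 1 min/well. IC50 taken from inhibition of tracer binding.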
For orientation: Displacement assays read how much labelled ligand stays bound in the presence of the test substance.

For test [4] the target is unchanged. The test can be described thus: Agonist activity at CXCR7 (unknown origin) expressed in HEK293E cells co-transfected with receptor-eYFP construct and beta-arrestin2-Rluc assessed as induction of receptor-mediated beta-arrestin recruitment by BRET assay. Format: cell-based. The method, boiled down:
as §1

In test [5] the target is C-X-C chemokine receptor type 4 (Homo sapiens, UniProt P61073). The test can be described thus: Inhibition of [125I]SDF-1alpha binding to CXCR4 (unknown origin) expressed in HEK293 cell membranes incubated for 1 hr by radioligand displacement assay.
Sequence of C-X-C chemokine receptor type 4 (P61073 whole entry): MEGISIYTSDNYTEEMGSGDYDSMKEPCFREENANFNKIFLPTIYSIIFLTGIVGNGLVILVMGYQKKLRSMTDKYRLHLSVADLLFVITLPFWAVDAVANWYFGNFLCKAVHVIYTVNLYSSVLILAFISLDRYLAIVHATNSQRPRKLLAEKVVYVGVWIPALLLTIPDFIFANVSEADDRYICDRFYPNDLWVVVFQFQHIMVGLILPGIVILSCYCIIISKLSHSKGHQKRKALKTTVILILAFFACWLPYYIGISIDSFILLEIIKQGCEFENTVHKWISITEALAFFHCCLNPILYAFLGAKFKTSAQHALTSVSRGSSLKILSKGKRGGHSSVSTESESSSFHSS
The target of test [6] is Atypical chemokine receptor 3 (Homo sapiens, UniProt P25106, S198R). The test can be described thus: Agonist activity at CXCR7 S198R mutant (unknown origin) expressed in HEK293E cells co-transfected with receptor-eYFP construct and beta-arrestin2-Rluc assessed as induction of receptor-mediated beta-arrestin recruitment by BRET assay. The class given is cell-based. The method, boiled down:
as §1

Test [7] concerns the target Atypical chemokine receptor 3 (Homo sapiens, UniProt P25106, D275N). The test can be described thus: Agonist activity at CXCR7 D275N mutant (unknown origin) expressed in HEK293E cells co-transfected with receptor-eYFP construct and beta-arrestin2-Rluc assessed as induction of receptor-mediated beta-arrestin recruitment by BRET assay. The class given is cell-based. The method, boiled down:
as §1

Sequence of Atypical chemokine receptor 3 (Homo sapiens, UniProt P25106, D179N) (P25106 whole entry D179N): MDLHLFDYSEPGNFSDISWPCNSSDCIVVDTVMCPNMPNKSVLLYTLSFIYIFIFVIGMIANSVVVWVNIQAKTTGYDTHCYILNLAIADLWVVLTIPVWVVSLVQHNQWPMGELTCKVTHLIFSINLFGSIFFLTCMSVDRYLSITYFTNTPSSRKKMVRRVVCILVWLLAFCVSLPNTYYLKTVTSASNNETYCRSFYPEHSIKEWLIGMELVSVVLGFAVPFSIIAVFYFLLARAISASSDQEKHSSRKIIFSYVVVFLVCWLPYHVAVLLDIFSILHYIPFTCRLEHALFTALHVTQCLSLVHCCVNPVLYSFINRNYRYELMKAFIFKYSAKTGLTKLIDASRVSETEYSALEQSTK
T1 sequence (P25106 whole entry): as the sequence (P25106 whole entry D179N) above, with N179D counted along it
Sequence of Atypical chemokine receptor 3 (Homo sapiens, UniProt P25106, S198R) (P25106 whole entry S198R): as the sequence (P25106 whole entry D179N) above, with N179D, S198R counted along it
Sequence of Atypical chemokine receptor 3 (Homo sapiens, UniProt P25106, D275N) (P25106 whole entry D275N): as the sequence (P25106 whole entry D179N) above, with N179D, D275N counted along it

For `N=C(N)NCCC[C@@H]1NC(=O)[C@H](CCCNC(=N)N)NC(=O)[C@@H](Cc2ccc(O)cc2)NC(=O)[C@@H]2CCCN2C(=O)[C@H](Cc2ccc3ccccc3c2)NC1=O`, the EC50 is 0.19 µM in test [1] (read-out: EC50); 0.126 µM in test [1] (read-out: pEC50 (converted)); 3.5 µM in test [2] (read-out: EC50); 3.98 µM in test [2] (read-out: pEC50 (converted)); 0.074 µM in test [4] (read-out: EC50); 0.36 µM in test [6]. For the same molecule, in test [7], the EC50 was 1.5 µM. For the same molecule, the IC50 was 1.5 µM in test [3] and greater than 30 µM in test [5].

As to `N=C(N)NCCC[C@@H]1NC(=O)[C@H](CCCNC(=N)N)NC(=O)[C@@H](Cc2ccc(O)cc2)NC(=O)[C@H]2CCCN2C(=O)[C@H](Cc2ccc3ccccc3c2)NC1=O`, the IC50 in test [3] and in test [5] was greater than 30 µM in each case.

With `C[C@H]1C(=O)N[C@H](Cc2ccc(O)cc2)C(=O)N[C@@H](CCCNC(=N)N)C(=O)N[C@@H](CCCNC(=N)N)C(=O)N[C@@H](Cc2ccc3ccccc3c2)C(=O)N1C`, the IC50 in test [3] is 15 µM; in test [5] it was greater than 30 µM.

Take `C[C@@H]1C(=O)N[C@H](Cc2ccc(O)cc2)C(=O)N[C@@H](CCCNC(=N)N)C(=O)N[C@@H](CCCNC(=N)N)C(=O)N[C@@H](Cc2ccc3ccccc3c2)C(=O)N1C`: the figures for the concentration for half-maximal inhibition (IC50) in test [3] and in test [5] were greater than 30 µM and 4.6 µM, respectively.

`N=C(N)NCCC[C@@H]1NC(=O)[C@H](Cc2ccc(O)cc2)NC(=O)[C@@H]2CCCN2C(=O)[C@H](Cc2ccc3ccccc3c2)NC(=O)[C@H](CCCNC(=N)N)NC1=O`: the IC50 in test [3] and in test [5] was greater than 30 µM in each case.

As to `N=C(N)NCCC[C@@H]1NC(=O)[C@@H](CCCNC(=N)N)NC(=O)[C@@H](Cc2ccc(O)cc2)NC(=O)[C@@H]2CCCN2C(=O)[C@H](Cc2ccc3ccccc3c2)NC1=O`, the IC50 in test [3] was 4.6 µM; in test [5], greater than 30 µM.

With `N=C(N)NCCC[C@@H]1NC(=O)[C@@H](Cc2ccc(O)cc2)NC(=O)[C@@H]2CCCN2C(=O)[C@H](Cc2ccc3ccccc3c2)NC(=O)[C@@H](CCCNC(=N)N)NC1=O`, the concentration for half-maximal inhibition (IC50) in test [3] and in test [5] was greater than 30 µM in each case.

Consider `N=C(N)NCCC[C@@H]1NC(=O)[C@H](CCCNC(=N)N)NC(=O)[C@@H](Cc2ccc(O)cc2)NC(=O)[C@@H]2CCCN2C(=O)[C@@H](Cc2ccc3ccccc3c2)NC1=O`, for which the IC50 in test [3] and in test [5] was greater than 30 µM in each case.

`CN1C(=O)[C@@H]2CCCN2C(=O)[C@H](Cc2ccc3ccccc3c2)NC(=O)[C@H](CCCNC(=N)N)NC(=O)[C@H](CCCNC(=N)N)NC(=O)[C@H]1Cc1ccc(O)cc1`: the IC50 in test [3] is 18 µM; in test [5], greater than 30 µM.

Regarding `CN1C(=O)[C@@H](Cc2ccc(O)cc2)NC(=O)[C@@H]2CCCN2C(=O)[C@H](Cc2ccc3ccccc3c2)NC(=O)[C@H](CCCNC(=N)N)NC(=O)[C@@H]1CCCNC(=N)N`, the IC50 is 2.4 µM in test [3] and greater than 30 µM in test [5].

`CN1C(=O)[C@H](CCCNC(=N)N)NC(=O)[C@@H](Cc2ccc(O)cc2)NC(=O)[C@@H]2CCCN2C(=O)[C@H](Cc2ccc3ccccc3c2)NC(=O)[C@@H]1CCCNC(=N)N`: the EC50 in test [1] (read-out: EC50) is 0.24 µM; in test [1] (read-out: pEC50 (converted)) it was 0.158 µM; in test [2] (read-out: EC50), 2 µM; in test [4] (read-out: EC50) it was 0.095 µM; in test [6], 0.36 µM; in test [7] it was 0.65 µM. Besides, the 50% inhibitory concentration (IC50) in test [3] is 0.8 µM; in test [5] it was greater than 30 µM.

On to `CN1C(=O)[C@H](CCCNC(=N)N)NC(=O)[C@H](CCCNC(=N)N)NC(=O)[C@@H](Cc2ccc(O)cc2)NC(=O)[C@@H]2CCCN2C(=O)[C@@H]1Cc1ccc2ccccc2c1`, for which the IC50 in test [3] was 3.4 µM; in test [5] it was greater than 30 µM.

Consider `CN1C(=O)[C@@H]2CCCN2C(=O)[C@H](Cc2ccc3ccccc3c2)NC(=O)[C@H](CCCNC(=N)N)NC(=O)[C@H](CCCNC(=N)N)NC(=O)[C@@H]1Cc1ccc(O)cc1`, for which the IC50 was 23 µM in test [3] and greater than 30 µM in test [5].

As to `CN1C(=O)[C@@H](Cc2ccc(O)cc2)NC(=O)[C@@H]2CCCN2C(=O)[C@H](Cc2ccc3ccccc3c2)NC(=O)[C@H](CCCNC(=N)N)NC(=O)[C@H]1CCCNC(=N)N`, the IC50 was 13 µM in test [3] and greater than 30 µM in test [5].

Take `CN1C(=O)[C@H](CCCNC(=N)N)NC(=O)[C@@H](Cc2ccc(O)cc2)NC(=O)[C@@H]2CCCN2C(=O)[C@H](Cc2ccc3ccccc3c2)NC(=O)[C@H]1CCCNC(=N)N`: the results for the IC50 in test [3] and in test [5] were 4.6 µM and greater than 30 µM, respectively.

For `CN1C(=O)[C@H](CCCNC(=N)N)NC(=O)[C@H](CCCNC(=N)N)NC(=O)[C@@H](Cc2ccc(O)cc2)NC(=O)[C@@H]2CCCN2C(=O)[C@H]1Cc1ccc2ccccc2c1`, the IC50 in test [3] and in test [5] was greater than 30 µM in each case.

`C[C@H]1NC(=O)[C@@H]2CCCN2C(=O)[C@H](Cc2ccc3ccccc3c2)NC(=O)[C@H](CCCNC(=N)N)N(C)C(=O)[C@H](CCCNC(=N)N)NC1=O`: the IC50 in test [3] and in test [5] was greater than 30 µM in each case.

As to `C[C@@H]1NC(=O)[C@@H](Cc2ccc(O)cc2)NC(=O)[C@@H]2CCCN2C(=O)[C@H](Cc2ccc3ccccc3c2)NC(=O)[C@H](CCCNC(=N)N)N(C)C1=O`, the IC50 in test [3] was 16 µM; in test [5] it was greater than 30 µM.

`C[C@H]1C(=O)N[C@@H](Cc2ccc3ccccc3c2)C(=O)N2CCC[C@H]2C(=O)N[C@H](Cc2ccc(O)cc2)C(=O)N[C@@H](CCCNC(=N)N)C(=O)N1C`: the IC50 in test [3] was 11 µM; in test [5], greater than 30 µM.

Regarding `C[C@@H]1NC(=O)[C@H](CCCNC(=N)N)N(C)C(=O)[C@H](CCCNC(=N)N)NC(=O)[C@@H](Cc2ccc(O)cc2)NC(=O)[C@@H]2CCCN2C1=O`, the IC50 in test [3] and in test [5] was greater than 30 µM each time.

Take `N=C(N)NCCC[C@@H]1NC(=O)[C@H](CCCNC(=N)N)NC(=O)[C@@H](Cc2ccc(O)cc2)NC(=O)CNC(=O)[C@H](Cc2ccc3ccccc3c2)NC1=O`: the half-maximal inhibitory concentration (IC50) in test [3] was greater than 30 µM. The EC50 in test [4] (read-out: EC50) is 2.4 µM; in test [4] (read-out: pEC50 (converted)), 2 µM.

Consider `C[C@@H]1NC(=O)[C@H](Cc2ccc3ccccc3c2)NC(=O)[C@H](CCCNC(=N)N)NC(=O)[C@H](CCCNC(=N)N)NC(=O)[C@@H](Cc2ccc(O)cc2)NC1=O` (cyclo([2Nal]A[dY]RR)), for which the IC50 turned out to be 18 µM in test [3] and 23 µM in test [5].

As for `N=C(N)NCCC[C@@H]1NC(=O)[C@H](CCCNC(=N)N)NC(=O)[C@@H](Cc2ccc(O)cc2)NC(=O)[C@@H]2CCCCN2C(=O)[C@H](Cc2ccc3ccccc3c2)NC1=O` (cyclo([2Nal][Pip][dY]RR)), the concentration for half-maximal inhibition (IC50) in test [3] is 13 µM; in test [5], greater than 30 µM.

Turning to `CC[C@H](C)[C@@H]1NC(=O)[C@H]([C@@H](C)O)NC(=O)[C@H]2CCCN2C(=O)[C@H](Cc2ccc3ccccc3c2)NC(=O)[C@H](CCCNC(=N)N)NC(=O)[C@@H](CCCNC(=N)N)NC1=O` (cyclo([2Nal][dP]TI[dR]R)), in test [3], the IC50 stood at 1.7 µM. The EC50 was 0.036 µM in test [4] (read-out: EC50) and 0.0316 µM in test [4] (read-out: pEC50 (converted)).

In the case of `N=C(N)NCCC[C@@H]1NC(=O)[C@H](CCCNC(=N)N)NC(=O)[C@@H](Cc2ccc(O)cc2)NC(=O)[C@H]2CCCCN2C(=O)[C@H](Cc2ccc3ccccc3c2)NC1=O` (cyclo([2Nal][dPip][dY]RR)), the IC50 in test [3] and in test [5] was greater than 30 µM each time.

Take `N=C(N)NCCC[C@@H]1NC(=O)[C@H](CCCNC(=N)N)NC(=O)[C@@H](Cc2ccc(O)cc2)NC(=O)CCNC(=O)[C@H](Cc2ccc3ccccc3c2)NC1=O` (cyclo([2Nal][βAla][dY]RR)): the figures for the IC50 in test [3] and in test [5] were greater than 30 µM and 6 µM, respectively.

Regarding `C[C@H]1NC(=O)[C@H](Cc2ccc3ccccc3c2)NC(=O)[C@H](CCCNC(=N)N)NC(=O)[C@H](CCCNC(=N)N)NC(=O)[C@@H](Cc2ccc(O)cc2)NC1=O` (cyclo([dY]RR[2Nal][dA])), the half-inhibitory concentration (IC50) was greater than 30 µM in test [3] and 2.2 µM in test [5].

Usually IC50 stands for the concentration needed to halve the response being measured.
